Assay results taken from ChEMBL document CHEMBL2331117 (J Med Chem, 2013).
pIC50: −log10 of the molar value. ≈ marks a conversion by molar mass, not a printed value.

Assays:
[1] = Drug uptake in tumor of athymic mouse xenografted with human PC3 cells at 100 mg/kg, po after 24 hrs; assay type: ADME, organism-based, Neoplasm, PC-3; parameters: dose 100 mg/kg, route oral; details: read-out: Drug uptake
How it was run: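 PC-3 cells (3 × 10⁶, passages 10–14, in ice-cold HBSS) were implanted sc in 5–8 week old male nude mice. Tumors of 200–500 mg received a single oral 100 mg/kg dose. Plasma and tumor were collected at 1, 4, 8, 16, 24 and 32 h and homogenized in buffer. Lysates were pooled per group (n = 5), and phospho-proteins were measured by Western blot normalized to α-tubulin.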

[2] = Kinetic solubility of the compound; assay type: physicochemical; details: read-out: Kinetic_solubility
[3] = Plasma concentration in athymic mouse plasma xenografted with human MCF7 cells at 100 mg/kg, po after 16 hrs; assay type: ADME, organism-based; parameters: dose 100 mg/kg, route oral
How it was run: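 MCF-7 cells (5 × 10^6, in 50% cold HBSS/50% growth-factor-reduced matrigel) were implanted subcutaneously in the hindflank of 5–8 week old female nude mice. At 40–150 mg tumour size, mice received a single oral dose of 100 mg/kg, and plasma was sampled at the listed times after dosing.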

[4] = Drug uptake in tumor of athymic mouse xenografted with human MCF7 cells at 100 mg/kg, po after 1 hr; assay type: ADME, organism-based, Neoplasm; parameters: dose 100 mg/kg, route oral; details: read-out: Drug uptake
[5] = test system: Mus musculus; test: In vivo inhibition of mTORC1-mediated phosphorylation of pS6 at (serine 240/244) in human MCF7 cells xenografted into athymic nude mouse at 100 mg/kg, po after 1 hr by Western blotting analysis relative to control; assay type: functional; details: MCF7, 1 h
How it was run: (§1)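 MCF-7 cells (DMEM, 10% FBS) were implanted subcutaneously at 5 × 10^6 cells in 50% cold HBSS/50% growth-factor-reduced matrigel into the hindflank of 5−8 week old female nude mice. At tumor size 40−150 mg, mice received a single oral dose of 100 mg/kg. Tumor lysates were pooled per group. Phospho-AKT (S473, T308), p70S6K (T389), S6 (S240/244) and 4E-BP1 (T37/46) were measured by Western blot normalized to α-tubulin.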

[6] = target: Phosphatidylinositol 4,5-bisphosphate 3-kinase catalytic subunit beta isoform (Homo sapiens, UniProt P42338); test: Inhibition of PI3Kbeta (unknown origin)
Sequence of Phosphatidylinositol 4,5-bisphosphate 3-kinase catalytic subunit beta isoform (P42338 whole entry, canonical isoform): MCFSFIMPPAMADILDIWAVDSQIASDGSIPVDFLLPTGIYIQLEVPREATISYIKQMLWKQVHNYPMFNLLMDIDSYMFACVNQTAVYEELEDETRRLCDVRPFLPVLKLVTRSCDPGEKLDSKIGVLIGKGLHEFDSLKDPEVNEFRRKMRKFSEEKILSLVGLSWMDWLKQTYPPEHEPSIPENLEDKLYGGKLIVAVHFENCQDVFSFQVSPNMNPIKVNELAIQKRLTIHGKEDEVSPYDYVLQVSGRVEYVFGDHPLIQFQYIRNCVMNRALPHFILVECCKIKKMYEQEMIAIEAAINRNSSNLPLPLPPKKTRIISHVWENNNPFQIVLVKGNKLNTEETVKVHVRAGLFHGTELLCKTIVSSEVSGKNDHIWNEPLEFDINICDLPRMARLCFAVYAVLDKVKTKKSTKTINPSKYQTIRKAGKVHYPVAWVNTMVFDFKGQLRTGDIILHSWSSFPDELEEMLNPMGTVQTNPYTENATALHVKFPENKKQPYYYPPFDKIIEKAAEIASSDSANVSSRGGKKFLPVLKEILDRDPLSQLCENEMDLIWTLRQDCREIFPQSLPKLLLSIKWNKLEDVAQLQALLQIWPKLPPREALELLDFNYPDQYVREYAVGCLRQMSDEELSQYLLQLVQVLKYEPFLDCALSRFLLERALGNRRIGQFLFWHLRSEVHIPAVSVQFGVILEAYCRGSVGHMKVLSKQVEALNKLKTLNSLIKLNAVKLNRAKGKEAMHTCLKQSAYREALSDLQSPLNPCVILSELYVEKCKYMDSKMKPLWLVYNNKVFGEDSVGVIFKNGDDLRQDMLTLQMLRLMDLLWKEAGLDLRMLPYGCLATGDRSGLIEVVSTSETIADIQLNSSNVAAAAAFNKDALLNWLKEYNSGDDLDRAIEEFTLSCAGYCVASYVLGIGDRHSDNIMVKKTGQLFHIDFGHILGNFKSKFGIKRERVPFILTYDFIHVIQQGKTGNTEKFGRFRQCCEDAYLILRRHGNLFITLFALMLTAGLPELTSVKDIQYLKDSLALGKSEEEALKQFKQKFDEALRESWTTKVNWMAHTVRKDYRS

[7] = Cmax in cynomolgus monkey at 3 mg/kg, po; assay type: ADME, organism-based, Macaca fascicularis; parameters: dose 3 mg/kg, route oral; details: in vivo
How it was run: (§2)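 Single-dose PK: female athymic nude mice (10 mg/kg), female CD rats and male beagle dogs (3 mg/kg), male cynomolgus monkeys (3 mg/kg), given iv and by oral gavage. Solution in EPW (5% ethanol/45% PEG400/water), with 1:2 HCl (m/m) for mouse, rat and dog and 1:1.5 HCl (m/m) for monkey. Plasma levels followed over 24 h.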

[8] = Volume of distribution at steady state in cynomolgus monkey at 3 mg/kg, iv; assay type: ADME, organism-based, Macaca fascicularis; parameters: dose 3 mg/kg, route intravenous; details: in vivo, read-out: Vdss
[9] = target: Serine/threonine-protein kinase pim-1 (Homo sapiens, UniProt P11309); test: Inhibition of PIM1 (unknown origin)
[10] = Volume of distribution at steady state in CD rat at 3 mg/kg, iv; assay type: ADME, organism-based; parameters: dose 3 mg/kg, route intravenous; details: in vivo, read-out: Vdss
[11] = target: ALK tyrosine kinase receptor (Homo sapiens, UniProt Q9UM73); test: Inhibition of ALK (unknown origin)
Sequence of ALK tyrosine kinase receptor (Q9UM73 whole entry, canonical isoform): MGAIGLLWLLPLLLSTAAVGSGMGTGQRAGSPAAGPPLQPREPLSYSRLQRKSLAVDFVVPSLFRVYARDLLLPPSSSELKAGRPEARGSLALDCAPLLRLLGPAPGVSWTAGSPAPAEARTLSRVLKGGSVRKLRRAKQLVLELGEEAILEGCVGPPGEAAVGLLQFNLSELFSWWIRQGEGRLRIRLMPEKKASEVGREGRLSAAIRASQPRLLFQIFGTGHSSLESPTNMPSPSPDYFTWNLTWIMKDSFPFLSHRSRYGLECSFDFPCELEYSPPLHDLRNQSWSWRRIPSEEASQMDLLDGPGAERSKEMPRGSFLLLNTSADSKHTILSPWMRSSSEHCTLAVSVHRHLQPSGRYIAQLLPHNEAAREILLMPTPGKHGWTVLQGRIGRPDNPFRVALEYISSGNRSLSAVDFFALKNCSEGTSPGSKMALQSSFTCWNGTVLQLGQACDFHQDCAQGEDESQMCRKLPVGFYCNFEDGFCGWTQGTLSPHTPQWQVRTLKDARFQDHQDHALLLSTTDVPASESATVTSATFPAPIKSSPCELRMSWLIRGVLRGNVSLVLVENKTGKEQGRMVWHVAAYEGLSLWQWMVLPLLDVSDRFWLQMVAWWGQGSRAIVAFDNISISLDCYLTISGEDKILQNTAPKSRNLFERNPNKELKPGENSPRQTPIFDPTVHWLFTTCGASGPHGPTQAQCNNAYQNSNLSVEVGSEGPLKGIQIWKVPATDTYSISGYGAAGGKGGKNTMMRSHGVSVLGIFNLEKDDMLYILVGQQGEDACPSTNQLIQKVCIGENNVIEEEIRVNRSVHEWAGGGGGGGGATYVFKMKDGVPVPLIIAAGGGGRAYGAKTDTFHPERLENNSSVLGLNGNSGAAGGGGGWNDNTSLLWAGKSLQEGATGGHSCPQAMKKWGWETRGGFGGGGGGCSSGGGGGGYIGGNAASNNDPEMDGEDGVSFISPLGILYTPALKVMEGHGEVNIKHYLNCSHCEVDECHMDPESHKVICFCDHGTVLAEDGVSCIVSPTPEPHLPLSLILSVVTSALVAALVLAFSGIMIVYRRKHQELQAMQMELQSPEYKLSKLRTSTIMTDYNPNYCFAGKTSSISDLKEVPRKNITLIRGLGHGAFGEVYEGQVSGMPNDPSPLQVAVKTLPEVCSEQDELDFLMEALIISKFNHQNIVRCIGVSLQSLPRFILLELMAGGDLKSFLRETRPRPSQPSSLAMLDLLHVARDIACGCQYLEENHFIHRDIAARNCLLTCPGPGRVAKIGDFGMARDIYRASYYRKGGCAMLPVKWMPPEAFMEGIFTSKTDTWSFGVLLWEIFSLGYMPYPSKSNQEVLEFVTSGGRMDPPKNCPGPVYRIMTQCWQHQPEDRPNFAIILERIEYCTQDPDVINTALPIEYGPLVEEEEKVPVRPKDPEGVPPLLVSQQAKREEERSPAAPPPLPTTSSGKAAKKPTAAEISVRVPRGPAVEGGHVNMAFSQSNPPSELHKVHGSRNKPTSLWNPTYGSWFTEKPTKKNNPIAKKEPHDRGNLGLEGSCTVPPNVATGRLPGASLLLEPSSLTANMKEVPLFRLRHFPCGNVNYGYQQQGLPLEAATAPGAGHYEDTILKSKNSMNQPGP

[12] = target: Phosphatidylinositol 4,5-bisphosphate 3-kinase catalytic subunit delta isoform (Homo sapiens, UniProt O00329); test: Inhibition of PI3Kdelta (unknown origin)
[13] = test system: Mus musculus; test: In vivo inhibition of mTORC2-mediated phosphorylation of AKT at serine 473 in human MCF7 cells xenografted into athymic nude mouse at 100 mg/kg, po after 4 hrs by Western blotting analysis relative to control; assay type: functional; details: MCF7, 4 h; how it was run: as §1
[14] = test system: Mus musculus; test: In vivo inhibition of mTORC1-mediated phosphorylation of pS6 at (serine 240/244) in human MCF7 cells xenografted into athymic nude mouse at 100 mg/kg, po after 16 hrs by Western blotting analysis relative to control; assay type: functional; details: MCF7, 16 h; how it was run: as §1
[15] = test system: Mus musculus; test: In vivo inhibition of mTORC2-mediated phosphorylation of AKT at serine 473 in human MCF7 cells xenografted into athymic nude mouse at 100 mg/kg, po after 8 hrs by Western blotting analysis relative to control; assay type: functional; details: MCF7, 8 h; how it was run: as §1
[16] = test system: Mus musculus; test: In vivo inhibition of mTORC2-mediated phosphorylation of AKT at […] in human MCF7 cells xenografted into athymic nude mouse at 100 mg/kg, po after 24 hrs by Western blotting analysis relative to control; assay type: functional; details: MCF7, 24 h; how it was run: as §1
[17] = Half life in cynomolgus monkey at 3 mg/kg, iv; assay type: ADME, organism-based, Macaca fascicularis; parameters: dose 3 mg/kg, route intravenous; details: in vivo; how it was run: as §2
[18] = Cmax in Beagle dog at 3 mg/kg, iv; assay type: ADME, organism-based, Canis lupus familiaris; parameters: dose 3 mg/kg, route intravenous; details: in vivo; how it was run: as §2
[19] = target: Vascular endothelial growth factor receptor 1 (Homo sapiens, UniProt P17948); test: Inhibition of FLT1 (unknown origin)
Sequence of Vascular endothelial growth factor receptor 1 (P17948 whole entry, canonical isoform): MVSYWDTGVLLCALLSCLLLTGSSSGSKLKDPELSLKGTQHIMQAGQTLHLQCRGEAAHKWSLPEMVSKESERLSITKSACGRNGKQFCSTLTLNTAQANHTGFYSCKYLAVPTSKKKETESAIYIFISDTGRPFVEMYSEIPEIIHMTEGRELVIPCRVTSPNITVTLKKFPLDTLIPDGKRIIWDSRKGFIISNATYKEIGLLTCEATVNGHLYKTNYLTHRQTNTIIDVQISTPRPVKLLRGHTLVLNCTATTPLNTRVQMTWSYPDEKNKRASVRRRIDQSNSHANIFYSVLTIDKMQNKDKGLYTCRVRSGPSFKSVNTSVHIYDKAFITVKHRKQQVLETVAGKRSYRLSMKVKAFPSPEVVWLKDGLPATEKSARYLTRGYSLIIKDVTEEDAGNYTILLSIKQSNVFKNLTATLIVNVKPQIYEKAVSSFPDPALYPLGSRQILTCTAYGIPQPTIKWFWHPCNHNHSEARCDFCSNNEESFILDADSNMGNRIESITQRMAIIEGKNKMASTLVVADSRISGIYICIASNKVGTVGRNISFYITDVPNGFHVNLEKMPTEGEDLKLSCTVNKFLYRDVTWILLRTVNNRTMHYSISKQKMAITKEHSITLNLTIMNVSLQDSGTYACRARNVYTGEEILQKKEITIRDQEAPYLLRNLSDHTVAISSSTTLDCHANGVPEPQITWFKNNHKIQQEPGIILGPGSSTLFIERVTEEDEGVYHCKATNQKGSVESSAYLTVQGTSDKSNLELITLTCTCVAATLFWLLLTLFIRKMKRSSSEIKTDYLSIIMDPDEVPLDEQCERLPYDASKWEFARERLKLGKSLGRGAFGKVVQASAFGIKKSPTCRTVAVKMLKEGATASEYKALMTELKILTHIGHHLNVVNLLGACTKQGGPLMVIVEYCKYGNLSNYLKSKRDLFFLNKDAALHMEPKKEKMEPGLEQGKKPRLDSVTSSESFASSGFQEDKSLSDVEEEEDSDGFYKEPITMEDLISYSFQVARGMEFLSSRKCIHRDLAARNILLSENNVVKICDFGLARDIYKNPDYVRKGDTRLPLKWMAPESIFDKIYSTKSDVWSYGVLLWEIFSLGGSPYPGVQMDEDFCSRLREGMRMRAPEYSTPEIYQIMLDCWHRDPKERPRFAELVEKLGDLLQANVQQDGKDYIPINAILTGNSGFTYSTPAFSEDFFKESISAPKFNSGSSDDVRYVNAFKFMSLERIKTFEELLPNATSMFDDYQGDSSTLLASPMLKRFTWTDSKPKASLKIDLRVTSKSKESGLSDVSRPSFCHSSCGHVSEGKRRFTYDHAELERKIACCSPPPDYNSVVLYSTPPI

[20] = target: Phosphatidylinositol 4,5-bisphosphate 3-kinase catalytic subunit gamma isoform (Homo sapiens, UniProt P48736); test: Inhibition of PI3Kgamma (unknown origin)
Sequence of Phosphatidylinositol 4,5-bisphosphate 3-kinase catalytic subunit gamma isoform (P48736 whole entry, canonical isoform): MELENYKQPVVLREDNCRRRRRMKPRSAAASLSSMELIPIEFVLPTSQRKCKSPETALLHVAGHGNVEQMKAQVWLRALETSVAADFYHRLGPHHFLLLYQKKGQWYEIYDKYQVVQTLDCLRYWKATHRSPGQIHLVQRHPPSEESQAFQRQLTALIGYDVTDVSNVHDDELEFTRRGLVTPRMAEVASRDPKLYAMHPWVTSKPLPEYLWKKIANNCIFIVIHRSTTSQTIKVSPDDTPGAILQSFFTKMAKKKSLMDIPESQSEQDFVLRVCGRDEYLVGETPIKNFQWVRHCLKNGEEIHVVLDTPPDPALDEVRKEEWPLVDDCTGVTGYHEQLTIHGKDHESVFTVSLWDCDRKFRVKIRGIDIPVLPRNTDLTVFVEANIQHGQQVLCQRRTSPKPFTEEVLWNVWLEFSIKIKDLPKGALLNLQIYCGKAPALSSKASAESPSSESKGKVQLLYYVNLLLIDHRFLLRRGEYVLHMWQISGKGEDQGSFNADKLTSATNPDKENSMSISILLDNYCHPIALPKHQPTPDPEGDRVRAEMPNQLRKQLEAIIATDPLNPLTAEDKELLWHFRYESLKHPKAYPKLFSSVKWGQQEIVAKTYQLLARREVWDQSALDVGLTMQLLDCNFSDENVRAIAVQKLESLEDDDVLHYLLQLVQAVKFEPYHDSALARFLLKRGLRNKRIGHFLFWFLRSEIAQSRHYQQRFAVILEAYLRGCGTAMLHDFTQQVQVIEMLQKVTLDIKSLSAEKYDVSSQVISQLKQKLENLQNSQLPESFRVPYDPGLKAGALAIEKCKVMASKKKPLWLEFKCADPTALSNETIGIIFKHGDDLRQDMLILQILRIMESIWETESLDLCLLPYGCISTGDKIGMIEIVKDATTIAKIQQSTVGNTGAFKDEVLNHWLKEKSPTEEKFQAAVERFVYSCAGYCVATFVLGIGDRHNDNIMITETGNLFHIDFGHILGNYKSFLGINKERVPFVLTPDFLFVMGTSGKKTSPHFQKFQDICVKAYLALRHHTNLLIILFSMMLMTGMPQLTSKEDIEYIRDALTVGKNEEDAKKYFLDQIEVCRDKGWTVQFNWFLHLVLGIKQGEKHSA

- concentration at 24 h [1]: 110 nM
- solubility kinetic [2]: 232 µM (≈ 106 µg/mL)
- concentration at 16 h [3]: 2080 nM
- concentration at 1 h [4]: 36100 nM
- pIC50 [6]: < 5.30
- Cmax [7]: 250 nM
- Vd [8]: 6.42 L/kg
- pIC50 [9]: < 5.46
- Vd [10]: 1.27 L/kg
- pIC50 [11]: < 5.46
- pIC50 [12]: < 5.30
- half-life [17]: 51.6 min
- Cmax [18]: 2280 nM
- pIC50 [19]: < 5.46
- pIC50 [20]: < 5.30
SMILES: Cc1c(C(=O)N2CCOc3ccc(-c4ccc(N)nc4)cc3C2)ccc(S(C)(=O)=O)c1F
- inhibition in vivo at 100 mg/kg [5]: 96%
- inhibition in vivo at 100 mg/kg [13]: 87%
- inhibition in vivo at 100 mg/kg [14]: 36%
- inhibition in vivo at 100 mg/kg [15]: 89%
- inhibition in vivo at 100 mg/kg [16]: -39%
